# Assay results as given in ChEMBL document CHEMBL2029240 (ACS Med Chem Lett, 2011).
# Active and inactive are the calls of the source. The calls are words filed in the database; no cut-off is given here.
# Assays:
# [1] = target: T1, C-C chemokine receptor type 2 (Homo sapiens, UniProt P41597)
# [2] = target: T1, C-C chemokine receptor type 2; assay: Antagonist activity at CCR2 receptor in human whole blood assessed as inhibition of alexa-tagged MCP-induced effect 30 mins by flow cytometry; type: functional, tissue-based
# [3] = target: T2, Voltage-gated inwardly rectifying potassium channel KCNH2 (Homo sapiens, UniProt Q12809); assay: Displacement of [3H]dofetilide from human ERG
# [4] = target: T3, C-C chemokine receptor type 2 (Rattus norvegicus, UniProt O55193); assay: Binding affinity to rat CCR2
# T3 sequence (O55193 whole entry): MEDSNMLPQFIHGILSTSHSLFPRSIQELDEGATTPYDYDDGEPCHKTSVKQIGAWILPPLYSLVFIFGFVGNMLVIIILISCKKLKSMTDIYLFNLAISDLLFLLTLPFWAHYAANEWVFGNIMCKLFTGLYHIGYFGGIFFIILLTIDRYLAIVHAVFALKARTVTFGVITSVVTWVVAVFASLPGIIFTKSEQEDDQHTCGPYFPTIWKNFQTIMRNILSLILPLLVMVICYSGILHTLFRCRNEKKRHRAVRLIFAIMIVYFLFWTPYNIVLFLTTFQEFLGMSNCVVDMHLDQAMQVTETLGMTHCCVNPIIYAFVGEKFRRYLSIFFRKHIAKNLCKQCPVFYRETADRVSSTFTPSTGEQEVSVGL
# [5] = Clearance in dog at 2 mg/kg, iv; type: ADME, organism-based, Canis lupus familiaris; set-up: dose 2 mg/kg, route intravenous; conditions: in vivo
# [6] = Induction of Cytochrome P450 up to 30 uM; type: ADME
# [7] = Fraction unbound in human serum; type: ADME, cell-free
# Cytochrome P450 2C19 = Cytochrome P450 2C19 (Homo sapiens, UniProt P33261); assay: Inhibition of CYP2C19; type: ADME
# hERG (KCNH2) = hERG (KCNH2) (Homo sapiens, UniProt Q12809); assay: Inhibition of human ERG at 10 uM by patch clamp assay
# Cytochrome P450 2D6 = Cytochrome P450 2D6 (Homo sapiens, UniProt P10635); assay: Inhibition of CYP2D6; type: ADME
# Rattus norvegicus [8] = assay: AUC in rat at 10 mg/kg, po; type: ADME, organism-based, Plasma; set-up: dose 10 mg/kg, route oral; conditions: in vivo
# Summary of the method: (§1)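 Rats were dosed iv at 2 mg/kg and orally at 10 mg/kg. Plasma PK parameters derived: CL (L/h/kg), Vss (L/kg), t1/2 (h), Cmax (nM), Tmax (h), AUC (nM h) and oral F%.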
# Rattus norvegicus [9] = assay: Clearance in rat at 2 mg/kg, iv; type: ADME, organism-based; set-up: dose 2 mg/kg, route intravenous; conditions: in vivo
# Summary of the method: as §1
# [10] = target: T4, C-X-C chemokine receptor type 3 (Homo sapiens) (UniProt P49682); assay: Inhibition of CXCR3 at 1 uM
# T4 sequence (whole entry): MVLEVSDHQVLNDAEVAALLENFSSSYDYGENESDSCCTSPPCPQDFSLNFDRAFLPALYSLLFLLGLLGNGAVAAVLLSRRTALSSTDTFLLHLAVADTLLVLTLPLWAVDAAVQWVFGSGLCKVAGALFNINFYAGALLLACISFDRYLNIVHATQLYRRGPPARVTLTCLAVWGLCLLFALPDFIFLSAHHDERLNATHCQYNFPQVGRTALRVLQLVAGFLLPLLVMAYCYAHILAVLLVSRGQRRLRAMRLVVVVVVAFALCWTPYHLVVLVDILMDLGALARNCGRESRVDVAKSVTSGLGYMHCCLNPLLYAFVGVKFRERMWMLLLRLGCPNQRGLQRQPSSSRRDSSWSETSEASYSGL
# Summary of the method: (§2)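 Single-concentration screen at 1 μM against a broad panel of more than 50 targets (ion channels, transporters, chemokine receptors, other GPCRs), scored for significant inhibition.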
# [11] = target: T5, C-C chemokine receptor type 2 (Mus musculus, UniProt P51683); assay: Binding affinity to mouse CCR2
# Summary of the method: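 Mouse CCR2 binding assay, with affinity reported as IC50.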
# [12] = Volume of distribution at steady state in dog at 2 mg/kg, iv; type: ADME, organism-based, Canis lupus familiaris; set-up: dose 2 mg/kg, route intravenous; conditions: in vivo, read-out: Vdss
# [13] = Cmax in dog at 10 mg/kg, po; type: ADME, organism-based, Canis lupus familiaris; set-up: dose 10 mg/kg, route oral; conditions: in vivo
# [14] = target: T5, C-C chemokine receptor type 2; assay: Antagonist activity at mouse CCR2; type: functional
# Summary of the method: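 Read-out was antagonism of CCR2-mediated chemotaxis in a mouse chemotaxis assay, with activity reported as IC50.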
# [15] = Half life in dog at 2 mg/kg, iv; type: ADME, organism-based, Canis lupus familiaris; set-up: dose 2 mg/kg, route intravenous; conditions: in vivo
# Cytochrome P450 2C9 = Cytochrome P450 2C9 (Homo sapiens, UniProt P11712); assay: Inhibition of CYP2C9; type: ADME
# [16] = target: T6, C-X-C chemokine receptor type 5 (Homo sapiens) (UniProt P32302); assay: Inhibition of CXCR5 at 1 uM
# T6 sequence (whole entry): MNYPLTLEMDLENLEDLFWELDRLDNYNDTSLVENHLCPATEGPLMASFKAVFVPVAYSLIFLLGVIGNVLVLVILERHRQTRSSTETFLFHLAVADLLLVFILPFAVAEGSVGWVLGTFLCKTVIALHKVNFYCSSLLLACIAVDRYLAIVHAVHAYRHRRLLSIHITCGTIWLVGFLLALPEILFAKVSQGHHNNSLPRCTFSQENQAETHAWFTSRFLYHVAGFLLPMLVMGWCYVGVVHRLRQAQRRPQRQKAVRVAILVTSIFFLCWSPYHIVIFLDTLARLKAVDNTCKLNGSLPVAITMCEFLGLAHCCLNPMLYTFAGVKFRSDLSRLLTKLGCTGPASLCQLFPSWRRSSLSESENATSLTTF
# Summary of the method: as §2
# [17] = target: T2, Voltage-gated inwardly rectifying potassium channel KCNH2; assay: Inhibition of human ERG by patch clamp assay
# [18] = Cmax in rat at 10 mg/kg, po; type: ADME, organism-based; set-up: dose 10 mg/kg, route oral; conditions: in vivo
# Summary of the method: as §1
# [19] = target: T3, C-C chemokine receptor type 2; assay: Antagonist activity at rat CCR2; type: functional
# [20] = target: T7, C-C chemokine receptor type 3 (Homo sapiens) (UniProt P51677); assay: Inhibition of CCR3 at 1 uM
# T7 sequence (whole entry): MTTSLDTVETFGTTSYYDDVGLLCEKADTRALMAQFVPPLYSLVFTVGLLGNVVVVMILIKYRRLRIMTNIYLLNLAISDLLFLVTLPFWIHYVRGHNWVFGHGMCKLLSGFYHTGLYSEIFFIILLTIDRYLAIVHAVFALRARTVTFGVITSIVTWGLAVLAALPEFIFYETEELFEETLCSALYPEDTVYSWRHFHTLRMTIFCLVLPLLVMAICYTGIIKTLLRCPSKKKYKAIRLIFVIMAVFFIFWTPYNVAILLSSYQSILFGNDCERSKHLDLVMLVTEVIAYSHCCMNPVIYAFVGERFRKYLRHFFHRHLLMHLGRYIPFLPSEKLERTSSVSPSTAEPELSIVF
# Summary of the method: as §2
# [21] = Half life in rat at 10 mg/kg, po; type: ADME, organism-based; set-up: dose 10 mg/kg, route oral; conditions: in vivo
# Summary of the method: as §1
# Rattus norvegicus [22] = assay: Oral bioavailability in rat at 10 mg/kg; type: ADME, organism-based; conditions: in vivo
# Summary of the method: as §1
# [23] = Drug metabolism in human S9 fraction assessed as glutathione adduct formation in the presence of NADPH; type: ADME, subcellular
# Summary of the method: (§3)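 Test agent incubated with human liver S9 fraction plus glutathione as cofactor, run both with and without NADPH. Read-out was detection of glutathione adducts.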
# Rattus norvegicus [24] = assay: Half life in rat at 2 mg/kg, iv; type: ADME, organism-based; set-up: dose 2 mg/kg, route intravenous; conditions: in vivo
# Summary of the method: as §1
# [25] = Tmax in dog at 10 mg/kg, po; type: ADME, organism-based, Canis lupus familiaris; set-up: dose 10 mg/kg, route oral; conditions: in vivo
# [26] = Tmax in rat at 10 mg/kg, po; type: ADME, organism-based; set-up: dose 10 mg/kg, route oral; conditions: in vivo
# Summary of the method: as §1
# [27] = Drug metabolism in human S9 fraction assessed as glutathione adduct formation in the absence of NADPH; type: ADME, subcellular
# Summary of the method: as §3
# [28] = Half life in dog at 10 mg/kg, po; type: ADME, organism-based, Canis lupus familiaris; set-up: dose 10 mg/kg, route oral; conditions: in vivo
# [29] = Oral bioavailability in dog at 10 mg/kg; type: ADME, organism-based, Canis lupus familiaris; conditions: in vivo
# [30] = Permeability across human Caco2 cells; type: ADME, cell-based; conditions: Caco-2, read-out: permeability
# [31] = target: C-C chemokine receptor type 5 (Homo sapiens) (UniProt P51681); assay: Inhibition of CCR5 at 1 uM
# Summary of the method: as §2
# Cytochrome P450 1A2 = target: T8, Cytochrome P450 1A2 (Homo sapiens, UniProt P05177); assay: Inhibition of CYP1A2; type: ADME
# T8 sequence (P05177 whole entry): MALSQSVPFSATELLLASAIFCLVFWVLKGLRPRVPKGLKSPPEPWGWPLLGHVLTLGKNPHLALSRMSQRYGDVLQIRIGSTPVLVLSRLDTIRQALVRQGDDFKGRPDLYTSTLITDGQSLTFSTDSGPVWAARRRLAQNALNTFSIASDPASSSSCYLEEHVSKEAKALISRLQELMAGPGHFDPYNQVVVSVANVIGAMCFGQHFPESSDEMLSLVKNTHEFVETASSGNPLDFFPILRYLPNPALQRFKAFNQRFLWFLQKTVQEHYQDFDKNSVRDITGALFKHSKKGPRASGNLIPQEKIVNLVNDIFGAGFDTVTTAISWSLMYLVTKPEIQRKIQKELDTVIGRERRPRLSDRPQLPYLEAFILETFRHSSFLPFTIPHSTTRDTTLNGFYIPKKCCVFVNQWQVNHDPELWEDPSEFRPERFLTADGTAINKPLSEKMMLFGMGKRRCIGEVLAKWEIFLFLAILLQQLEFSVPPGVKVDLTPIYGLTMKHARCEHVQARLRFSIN
# [32] = AUC in dog at 10 mg/kg, po; type: ADME, organism-based, Canis lupus familiaris; set-up: dose 10 mg/kg, route oral; conditions: plasma
# [33] = target: T9, C-C chemokine receptor type 1 (Homo sapiens) (UniProt P32246); assay: Inhibition of CCR1 at 1 uM
# T9 sequence (whole entry): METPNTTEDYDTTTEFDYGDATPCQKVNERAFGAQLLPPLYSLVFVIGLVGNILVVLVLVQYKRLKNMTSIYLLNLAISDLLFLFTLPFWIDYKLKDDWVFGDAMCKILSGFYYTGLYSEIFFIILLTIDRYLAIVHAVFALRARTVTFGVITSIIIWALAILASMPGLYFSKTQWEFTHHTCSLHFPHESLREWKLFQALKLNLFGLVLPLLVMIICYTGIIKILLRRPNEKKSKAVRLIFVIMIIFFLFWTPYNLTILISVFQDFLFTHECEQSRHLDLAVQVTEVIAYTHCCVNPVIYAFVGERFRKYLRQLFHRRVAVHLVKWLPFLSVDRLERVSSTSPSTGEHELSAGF
# Summary of the method: as §2
# [34] = Half life in human liver microsomes; type: ADME, Microsome
# T1 sequence (P41597 whole entry): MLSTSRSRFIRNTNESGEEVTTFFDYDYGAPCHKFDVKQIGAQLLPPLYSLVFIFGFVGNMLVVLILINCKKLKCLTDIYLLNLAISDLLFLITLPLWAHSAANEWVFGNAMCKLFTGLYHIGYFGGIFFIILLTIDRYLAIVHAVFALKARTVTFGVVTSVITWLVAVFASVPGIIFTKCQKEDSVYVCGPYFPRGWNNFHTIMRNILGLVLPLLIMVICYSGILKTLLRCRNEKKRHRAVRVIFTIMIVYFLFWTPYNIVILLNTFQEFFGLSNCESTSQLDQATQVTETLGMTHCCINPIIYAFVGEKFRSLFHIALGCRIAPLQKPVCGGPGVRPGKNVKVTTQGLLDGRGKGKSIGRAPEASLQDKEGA
# T2 sequence (Q12809 whole entry): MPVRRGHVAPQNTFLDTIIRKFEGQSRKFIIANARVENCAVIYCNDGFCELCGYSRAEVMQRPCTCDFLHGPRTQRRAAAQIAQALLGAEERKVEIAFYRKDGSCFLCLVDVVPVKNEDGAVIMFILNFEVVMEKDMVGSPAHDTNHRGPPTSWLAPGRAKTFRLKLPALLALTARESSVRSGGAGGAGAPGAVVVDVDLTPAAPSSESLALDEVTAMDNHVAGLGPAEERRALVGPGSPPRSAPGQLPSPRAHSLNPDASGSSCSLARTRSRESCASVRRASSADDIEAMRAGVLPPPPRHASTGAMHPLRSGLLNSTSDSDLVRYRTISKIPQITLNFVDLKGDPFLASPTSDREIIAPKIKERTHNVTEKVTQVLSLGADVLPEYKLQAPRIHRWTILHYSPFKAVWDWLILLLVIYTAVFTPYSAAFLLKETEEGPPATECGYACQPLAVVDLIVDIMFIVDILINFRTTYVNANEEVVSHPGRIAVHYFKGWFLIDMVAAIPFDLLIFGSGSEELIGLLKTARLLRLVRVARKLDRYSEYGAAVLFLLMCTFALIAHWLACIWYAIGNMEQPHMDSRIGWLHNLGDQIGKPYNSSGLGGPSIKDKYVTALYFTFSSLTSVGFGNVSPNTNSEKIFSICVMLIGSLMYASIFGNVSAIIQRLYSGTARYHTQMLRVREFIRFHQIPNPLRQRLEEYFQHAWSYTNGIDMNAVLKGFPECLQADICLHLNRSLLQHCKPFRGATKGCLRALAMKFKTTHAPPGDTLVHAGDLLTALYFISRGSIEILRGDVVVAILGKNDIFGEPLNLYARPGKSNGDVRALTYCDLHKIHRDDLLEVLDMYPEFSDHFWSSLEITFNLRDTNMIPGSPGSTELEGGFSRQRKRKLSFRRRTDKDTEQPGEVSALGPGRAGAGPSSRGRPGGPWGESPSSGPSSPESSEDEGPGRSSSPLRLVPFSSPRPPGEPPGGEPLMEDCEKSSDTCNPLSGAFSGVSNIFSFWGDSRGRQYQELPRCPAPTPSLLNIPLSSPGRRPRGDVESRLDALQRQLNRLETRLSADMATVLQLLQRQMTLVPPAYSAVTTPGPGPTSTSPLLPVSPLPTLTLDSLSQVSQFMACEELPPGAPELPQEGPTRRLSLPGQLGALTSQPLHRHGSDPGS
# T5 sequence (P51683 whole entry): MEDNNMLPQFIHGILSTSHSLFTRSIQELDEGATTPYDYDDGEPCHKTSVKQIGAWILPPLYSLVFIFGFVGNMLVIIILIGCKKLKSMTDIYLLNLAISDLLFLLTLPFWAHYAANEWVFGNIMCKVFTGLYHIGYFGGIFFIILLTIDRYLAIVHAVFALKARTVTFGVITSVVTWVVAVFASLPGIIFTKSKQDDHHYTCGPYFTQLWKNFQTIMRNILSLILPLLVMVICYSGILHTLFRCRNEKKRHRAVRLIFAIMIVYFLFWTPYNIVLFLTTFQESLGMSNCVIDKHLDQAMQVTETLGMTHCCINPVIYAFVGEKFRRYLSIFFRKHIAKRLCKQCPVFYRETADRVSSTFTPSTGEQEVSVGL
# hERG (KCNH2), sequence (Q12809 whole entry): as the sequence (Q12809 whole entry) above
# Cytochrome P450 2D6, sequence (P10635 whole entry): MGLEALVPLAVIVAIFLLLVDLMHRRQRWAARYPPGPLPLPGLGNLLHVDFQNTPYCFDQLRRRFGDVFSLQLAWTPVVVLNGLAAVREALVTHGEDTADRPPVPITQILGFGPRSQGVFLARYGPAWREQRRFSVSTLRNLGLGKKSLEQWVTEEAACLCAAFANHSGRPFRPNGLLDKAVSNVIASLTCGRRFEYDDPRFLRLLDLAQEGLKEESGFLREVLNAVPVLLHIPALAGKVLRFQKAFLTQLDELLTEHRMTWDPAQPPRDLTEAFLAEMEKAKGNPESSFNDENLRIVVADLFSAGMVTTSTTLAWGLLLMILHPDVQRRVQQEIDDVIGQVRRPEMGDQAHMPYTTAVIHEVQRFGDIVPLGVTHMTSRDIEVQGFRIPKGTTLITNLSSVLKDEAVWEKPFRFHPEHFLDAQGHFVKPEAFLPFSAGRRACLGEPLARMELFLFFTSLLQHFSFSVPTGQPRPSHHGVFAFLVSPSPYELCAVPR
# Cytochrome P450 2C19, sequence (P33261 whole entry): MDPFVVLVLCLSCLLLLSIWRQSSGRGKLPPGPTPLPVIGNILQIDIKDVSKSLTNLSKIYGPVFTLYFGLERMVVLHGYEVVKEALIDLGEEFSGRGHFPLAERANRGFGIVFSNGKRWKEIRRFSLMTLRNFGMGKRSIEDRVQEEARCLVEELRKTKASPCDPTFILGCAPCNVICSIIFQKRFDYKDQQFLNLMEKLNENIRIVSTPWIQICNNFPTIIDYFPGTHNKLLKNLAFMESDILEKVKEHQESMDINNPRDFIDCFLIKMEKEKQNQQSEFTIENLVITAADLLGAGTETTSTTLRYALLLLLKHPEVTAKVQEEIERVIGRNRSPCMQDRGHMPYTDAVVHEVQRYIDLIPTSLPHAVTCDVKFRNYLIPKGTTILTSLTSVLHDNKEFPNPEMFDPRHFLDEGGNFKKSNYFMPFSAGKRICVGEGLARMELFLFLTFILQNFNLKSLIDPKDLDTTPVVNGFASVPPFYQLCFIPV
# C-C chemokine receptor type 5 (Homo sapiens), sequence (P51681 whole entry, looked up): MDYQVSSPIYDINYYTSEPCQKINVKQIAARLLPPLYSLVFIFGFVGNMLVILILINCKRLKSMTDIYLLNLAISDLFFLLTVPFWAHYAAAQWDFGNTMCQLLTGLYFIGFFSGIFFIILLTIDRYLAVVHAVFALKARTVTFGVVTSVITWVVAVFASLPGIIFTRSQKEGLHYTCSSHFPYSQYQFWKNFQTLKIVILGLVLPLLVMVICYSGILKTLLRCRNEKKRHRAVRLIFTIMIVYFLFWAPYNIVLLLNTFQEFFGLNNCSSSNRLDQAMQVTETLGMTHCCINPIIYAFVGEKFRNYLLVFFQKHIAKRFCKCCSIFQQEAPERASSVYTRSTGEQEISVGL
# Cytochrome P450 2C9, sequence (P11712 whole entry): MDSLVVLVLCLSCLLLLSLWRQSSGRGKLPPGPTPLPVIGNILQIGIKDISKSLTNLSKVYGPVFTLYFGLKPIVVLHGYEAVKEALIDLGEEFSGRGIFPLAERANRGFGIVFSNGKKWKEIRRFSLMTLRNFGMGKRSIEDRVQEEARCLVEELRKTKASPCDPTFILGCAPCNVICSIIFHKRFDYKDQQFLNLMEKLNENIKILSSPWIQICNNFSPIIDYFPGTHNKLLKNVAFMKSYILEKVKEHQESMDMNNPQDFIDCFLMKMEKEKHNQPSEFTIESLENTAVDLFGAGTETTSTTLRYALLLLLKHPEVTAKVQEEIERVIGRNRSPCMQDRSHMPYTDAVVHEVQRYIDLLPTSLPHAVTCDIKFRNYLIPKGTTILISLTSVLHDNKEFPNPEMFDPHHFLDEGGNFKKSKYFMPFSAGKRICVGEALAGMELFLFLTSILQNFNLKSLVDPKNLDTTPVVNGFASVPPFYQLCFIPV
structure (smiles),measurement,setting,value
O=C(C1CCN(c2nccc(C(F)(F)F)n2)CC1)N1CC[C@H](N[C@H]2CC[C@@](O)(c3ccc(-c4ncccn4)cn3)CC2)C1,IC50,[1],0.0054 µM
same,IC50,[2],0.029 µM
O=C(C1CCN(c2cc(C(F)(F)F)ncn2)CC1)N1CC[C@H](N[C@H]2CC[C@@](O)(c3ccc(-c4ncccn4)cn3)CC2)C1,IC50,[1],0.01 µM
same,IC50,[2],0.04 µM
same,IC50,[3],> 30 µM
N#Cc1ccnc(N2CCC(C(=O)N3CC[C@H](N[C@H]4CC[C@@](O)(c5ccc(-c6ncccn6)cn5)CC4)C3)CC2)c1,IC50,[1],0.011 µM
same,IC50,[2],0.033 µM
O=C(N1CC[C@H](N[C@H]2CC[C@@](O)(c3ccc(-c4ncccn4)cn3)CC2)C1)C1(O)CCN(c2cc(C(F)(F)F)ccn2)CC1,IC50,[1],0.0033 µM
same,IC50,[2],0.033 µM
same,IC50,[3],> 30 µM
O=C(NCC(=O)N1CC[C@H](N[C@H]2CC[C@@](O)(c3ccc(-c4ncccn4)cn3)CC2)C1)c1cccc(C(F)(F)F)c1 [PF-4136309],IC50,[4],0.013 µM
same,clearance,[5],0.46 L/h/kg
same,Activity,[6],Not Active
same,fraction unbound,[7],0.23
same,IC50,Cytochrome P450 2C19,> 30 µM
same,inhibition at 10 µM,hERG (KCNH2),35%
same,IC50,Cytochrome P450 2D6,> 30 µM
same,AUC,Rattus norvegicus [8],2.723 µM·h
same,CL,Rattus norvegicus [9],1.41 L/h/kg
same,inhibition,[10],inactive
same,IC50,[11],0.017 µM
same,Vd,[12],0.62 L/kg
same,Cmax,[13],20 µM
same,IC50,[14],0.016 µM
same,half-life,[15],2.4 h
same,IC50,Cytochrome P450 2C9,> 30 µM
same,inhibition,[16],inactive
same,IC50,[17],20 µM
same,Cmax,[18],0.61 µM
same,IC50,[19],0.0028 µM
same,inhibition,[20],inactive
same,half-life,[21],2.5 h
same,F,Rattus norvegicus [22],78%
same,Drug metabolism,[23],Not Active
same,t1/2,Rattus norvegicus [24],2.5 h
same,Tmax,[25],0.25 h
same,Tmax,[26],1.2 h
same,Drug metabolism,[27],Not Active
same,half-life,[28],3.2 h
same,IC50,[3],> 30 µM
same,bioavailability,[29],78%
same,Papp,[30],31 nm/s
same,inhibition,[31],inactive
same,IC50,Cytochrome P450 1A2,> 30 µM
same,AUC,[32],35.6 µM·h
same,inhibition,[33],inactive
same,half-life,[34],1.48 h
